Screening results: PubChem, several laboratories
TLR9-MyD88 inh: blocks human TLR9 binding to MyD88. Q9NR96+Q99836. CHO BLA complementation TLR9-MyD88, CCF4 FRET ratio. inhibition, % at 4.98 µM. actives 0.21% (n = 340,000). AID 504734;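 active = inhibition above the mean over all tested compounds plus 3 SD, cut at about 21% in these data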;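 also: 0% = DMSO only wells and 100% = clavulanate BLA inhibitor control wells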
MT stabilize HCS: microtubule stabilizers in HeLa cells; HeLa tubulin immunostaining HCS, 24 h; share of cells brighter than vehicle mean+2SD; % tubulin-high responders, % at 10 µM; actives 0.83% (n = 200,000); AID 2205;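 active = plate Z-score above 3 for both tubulin-high and condensed-nucleus cell shares, with cell loss under 80%, at 10 µM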;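 also: anti alpha tubulin signal scored within the nucleus-defined area of each cell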
b-catenin transl: alters nuclear translocation of beta-catenin in HeLa cells | AID 1665 | actives 0.3% (n = 190,000) | immunofluorescence imaging | nuclear translocation activity, % at 5 µM;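 active = nuclear translocation activity above 50% at 5 µM, with a well cell count of 50 or more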;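 also: per-cell ratio of nuclear to cytoplasmic median beta-catenin stain intensity; plate controls were DMSO negative control for no effect and GSK-3 inhibitor IX positive control for full effect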
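Test system: human HeLa cells, endogenous beta-catenin. Times: 24 h compound exposure, 37°C. Measured by: beta-catenin immunofluorescence imaging with DAPI.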
NOD2 RIPK2 PPI: inhibitors of human NOD2-RIPK2 interaction | O43353 | CHO BLA complementation NOD2-RIPK2, CCF4 ratio | inhibition, % at 4.98 µM | actives 0.38% (n = 360,000); in the data active = inhibition above about 21%;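 also: 0% = vehicle only and 100% = reference blocker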
TLR4-MyD88 BLA: blocks binding of human TLR4 to MyD88. O00206+Q99836. HeLa CL3-4 TLR4/MyD88 BLA complementation, FRET ratio. inhibition, % at 8.4 µM. actives 0.18% (n = 200,000). AID 861; in the data active = inhibition above about 25%;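 also: 0% = vehicle and 100% = reference inhibitor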
Hsp70 act: transcriptional activators of Hsp70 | actives 0.04% (n = 200,000) | HeLa Hsp70 promoter luciferase reporter, luminescence; scaled: vehicle 0, proteasome-inhibitor control 100% | activation, % at 10 µM | AID 1203;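 active = activation above the mean across all tested compounds plus 3 SD, cutoff set per campaign, cut at about 5.5% in these data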;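 also: 100% = MG132 at 30 µM as the positive control and 0% = DMSO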
NOD2 RIPK2 conf: NOD2-RIPK2 interaction inhibition confirmed; CHO cells, NOD2-RIPK2 BLA complementation, CCF4 FRET; actives 70% (n = 1,200); shares compounds with NOD2 RIPK2 PPI; inhibition, % at 4.98 µM; AID 624370;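 active = mean inhibition across replicates above a set limit taken from the earlier primary screen, cut at about 21% in these data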;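 also: 0% = DMSO-only wells and the high end = clavulanate BLA-blocked wells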
BLA counter: hits BLA reporter in NOD2-RIPK2 inhibitor counterscreen; shares compounds with NOD2 RIPK2 PPI; CHO BLA reporter, CCF4 FRET ratio; inhibition, % at 4.98 µM; actives 57% (n = 1,200);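 active = mean inhibition above the low-control mean inhibition plus three low-control SD, cut at about 11% in these data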;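 also: 0% = DMSO only wells and 100% = clavulanate high control wells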
An asterisk follows results filed as active; x = no result given. The list is not random: actives were taken first. Their share in the collection is about 1%.

SMILES	TLR9-MyD88 inh	MT stabilize HCS	b-catenin transl	NOD2 RIPK2 PPI	TLR4-MyD88 BLA	Hsp70 act	NOD2 RIPK2 conf	BLA counter
O=S(=O)(c1cccs1)N1CCN(CC(O)COc2cccc(Br)c2)CC1 (stereo unspecified)	-3	1	7	22*	9	1	-28	0
Cc1ccc(NC2CCCN(C(=O)c3ccc4[nH]ccc4c3)C2)cc1C (stereo unspecified)	5	x	x	-10	x	x	x	x
CC1C=CC(C)C(C(=O)c2ccccc2)C1C(=O)c1ccccc1 (stereo unspecified)	3	x	x	30*	x	x	-7	0
CC(C)OC(=O)N(C)C[C@@H]1OCc2cnnn2CCCC(=O)N([C@@H](C)CO)C[C@H]1C	-3	x	x	-6	x	x	x	x
O=C1OCCN1CC(=O)N1CCc2c([nH]c3ccccc23)C1c1ccccn1 (stereo unspecified)	-13	2	-1	22*	-8	0	-12	-4
CCC(C(=O)Nc1c(C)cccc1C)n1c(-c2cnc(C)cn2)nc2ccccc21 (stereo unspecified)	x	x	x	-3	x	x	x	x
COc1ccc(S(=O)(=O)N2c3ccccc3OCC2CC(=O)O)cc1 (stereo unspecified)	-1	x	x	1	x	x	x	x
COc1ccccc1-c1nnc(Nc2nc3c(OC)cccc3s2)o1	18	19	48	26*	15	0	19	3
COc1ccc(Nc2cccccc2=O)cc1	-1	6	-1	-10	3	0	x	x
CO[C@H]1CN(C)C(=O)c2ccc(NS(=O)(=O)c3ccccc3F)cc2OC[C@H](C)NC[C@@H]1C	x	x	x	-19	x	x	x	x
COC(=O)Nc1ccc(SCC(=O)c2cccc([N+](=O)[O-])c2)cc1	0	x	x	22*	x	x	9	-5
COc1cc(CC(=O)NCC(C)(C)N2CCOCC2)cc(OC)c1OC	-4	x	x	38*	x	x	-2	-1
O=C(NCCCN1CCOCC1)C(=O)N/N=C/c1c(Cl)cccc1Cl	1	2	1	2	11	0	x	x
Cc1cc(C(F)(F)F)c2c(N)c(C(=O)NCc3ccc(Cl)cc3)sc2n1	x	x	x	24*	x	x	23*	21*
CCOC(=O)CC(S(=O)(=O)c1ccccc1)S(=O)(=O)c1ccccc1	2	x	x	52*	x	x	14	10
Cc1cc(C)cc(C(=O)OCC(=O)NCc2cccs2)c1	5	2	-2	-1	3	0	x	x
CCOc1ccc2c(c1)C(C)=CC(C)(C)N2S(=O)(=O)c1ccc(F)cc1	1	x	x	10	x	x	x	x
CCC(C)Sc1cccc(-c2nc3cnccn3c2NC2CCCCC2)c1 (stereo unspecified)	22*	x	x	34*	x	x	28*	42*
Cc1c(C(=O)Nc2ccccc2)c2ccc(C(F)(F)F)cc2n1O	x	x	x	34*	x	x	28*	10
CCN(CC)c1ccc2c(Cl)cc(=O)oc2c1	x	5	0	x	8	0	x	x
O=C(C(Br)=Cc1ccccc1)c1ccccc1	3	x	x	33*	x	x	65*	22*
Cn1ncc2c(NCc3ccccc3)ncnc21	2	8	2	-5	3	0	x	x
CC1(c2ccc3ccccc3c2)NC(=O)N(CC(=O)N2CCCC(C(F)(F)F)C2)C1=O (stereo unspecified)	8	x	x	28*	x	x	0	-2
Cc1ccc(S(=O)(=O)CCC(=O)c2cccc([N+](=O)[O-])c2)cc1	-11	x	x	22*	x	x	38*	1
CC1=CC(=O)C=C(C)C1=NOS(=O)(=O)c1ccccc1	-1	3	-6	27*	2	0	31*	-4
C[C@H](NC(=O)c1ncn2c1C(=O)N[C@@H](C)C2)C(=O)OC(C)(C)C	-5	x	x	-5	x	x	x	x
O=c1[nH]c(CN2CCN(c3ccccc3O)CC2)nc2scc(-c3ccccc3Cl)c12	2	x	0	-3	x	x	x	x
